In ChEMBL document CHEMBL1151806, “Indolizidine, antiinfective and antiparasitic compounds from Prosopis glandulosa var. glandulosa” (J Nat Prod, 2009):
Converted amounts (≈) assume the structure as drawn. The source made the active and inactive calls. The rule behind the calls is not given here.

How the values were obtained:
[1] = Selectivity index, IC50 for african green monkey (Cercopithecus aethiops) Vero cells to IC50 for […]; assay type: functional
How it was run: (§1)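 Selectivity index = IC50 against VERO cells divided by IC50 against P. falciparum (D6 or W2, respectively), each from the corresponding in-house assay.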

[2] = Selectivity index, IC50 for african green monkey (Cercopithecus aethiops) Vero cells to IC50 for chloroquine-sensitive Plasmodium falciparum D6; assay type: functional; how it was run: as §1
Aspergillus fumigatus [3] = assay: Antimicrobial activity against Aspergillus fumigatus ATCC 90906 by alamar blue assay; assay type: functional, organism-based
How it was run: (§2)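 Samples serially diluted in 20% DMSO/saline, tested in duplicate. Inocula set by OD630: C. albicans RPMI pH 4.5, 1·10^4 CFU/mL; C. neoformans Sabouraud dextrose, 1·10^5; MRSA cation-adjusted Mueller-Hinton pH 7.3, 5·10^5; M. intracellulare 7H9/OADC + 5% Alamar Blue pH 7.3, 2·10^6; A. fumigatus RPMI pH 7.3 + 5% Alamar Blue, 3·10^4.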

Staphylococcus aureus [4] = assay: Antimicrobial activity against methicillin-resistant Staphylococcus aureus ATCC 43300 by NCCLS method; assay type: functional, organism-based; how it was run: as §2
[5] = tested on: Mycobacterium intracellulare; assay: Antimicrobial activity against Mycobacterium intracellular ATCC 23068 by alamar blue assay; assay type: functional, organism-based
How it was run: as §2, with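 “3·10^4. Read at 630 nm or 544ex/590em before and after incubation.” for “3·10^4.”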

Candida albicans [6] = assay: Antimicrobial activity against Candida albicans ATCC 90028 by NCCLS method; assay type: functional, organism-based; how it was run: as §2
Plasmodium falciparum [7] = assay: Antimalarial activity after 72 hrs against […] Plasmodium falciparum D6 by pLDH activity; assay type: functional, organism-based; details: D6, 72 h
How it was run: (§3)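 P. falciparum-infected red cells (2% parasitemia, 2% hematocrit) in RPMI-1640 with 10% human serum and 60 μg/mL amikacin, exposed to serial sample concentrations. Gassed with 90% N2/5% O2/5% CO2, incubated 37 °C for 72 h. Parasite LDH activity read colorimetrically with Malstat reagent.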

Cryptococcus neoformans [8] = assay: Antimicrobial activity against Cryptococcus neoformans ATCC 90113 by NCCLS method; assay type: functional, organism-based; how it was run: as §2
Vero [9] = assay: Cytotoxicity against african green monkey Vero cells at 4760 ng/mL; assay type: cell-based, Chlorocebus sabaeus
Leishmania donovani = assay: Antileishmanial activity against Leishmania donovani promastigotes after 48 hrs by alamar blue assay; assay type: functional, organism-based
Plasmodium falciparum [10] = assay: Antimalarial activity after 72 hrs against chloroquine-resistant Plasmodium falciparum W2 by pLDH activity; assay type: functional, organism-based; details: W2, 72 h; how it was run: as §3
LLC-PK1 = assay: Cytotoxicity against pig LLC-PK1 cells after 48 hrs by neutral red assay; assay type: cell-based, Sus scrofa; details: Sus scrofa, LLC-PK1, 48 h; read-out: IC50
How it was run: (§4)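 Cells seeded at 25,000/well, incubated 24 h, then exposed to samples for 48 h. Viable cells measured by Neutral Red uptake. IC50 from logarithmic plots of growth inhibition vs concentration. Doxorubicin positive control, DMSO vehicle control.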

KB = assay: Cytotoxicity against human KB cells after 48 hrs by neutral red assay; assay type: functional, cell-based; how it was run: as §4
SK-MEL = assay: Cytotoxicity against human SK-MEL cells after 48 hrs by neutral red assay; assay type: functional, cell-based; how it was run: as §4
SK-OV-3 = assay: Cytotoxicity against human SKOV3 cells after 48 hrs by neutral red assay; assay type: functional, cell-based; details: SK-OV-3, 48 h; how it was run: as §4
BT-549 = assay: Cytotoxicity against human BT549 cells after 48 hrs by neutral red assay; assay type: functional, cell-based; details: BT-549, 48 h; how it was run: as §4
Vero [11] = assay: Cytotoxicity against african green monkey Vero cells after 48 hrs by neutral red assay; assay type: cell-based, Chlorocebus sabaeus; details: Chlorocebus sabaeus, Vero, 48 h; read-out: IC50; how it was run: as §4
Staphylococcus aureus [12] = assay: Antimicrobial activity against methicillin-resistant Staphylococcus aureus ATCC 43300 by NCCLS method in presence of 5% human serum; assay type: functional, organism-based
Candida albicans [13] = assay: Antimicrobial activity against Candida albicans ATCC 90028 by NCCLS method in presence of 5% human serum; assay type: functional, organism-based
Aspergillus fumigatus [14] = assay: Antimicrobial activity against Aspergillus fumigatus ATCC 90906 by alamar blue assay in presence of 5% human serum; assay type: functional, organism-based
[15] = tested on: Mycobacterium intracellulare; assay: Antimicrobial activity against Mycobacterium intracellular ATCC 23068 by alamar blue assay in presence of 5% human serum; assay type: functional, organism-based
Cryptococcus neoformans [16] = assay: Antimicrobial activity against Cryptococcus neoformans ATCC 90113 by NCCLS method in presence of 5% human serum; assay type: functional, organism-based
[17] = Toxicity in RBC assessed as hemolysis; assay type: cell-based; details: Erythrocyte
[18] = Aspergillus fumigatus, ATCC 90906, read-out: IC50
[19] = Candida albicans, ATCC 90028, read-out: IC50

## C[C@H]1N[C@@H](CCCCCCCCCCC2=C[C@@H](CCCCCCCCCC[C@@H]3CC[C@H](O)[C@@H](C)N3)[C@@H]3CCCN3C2)CC[C@H]1O.Cl.Cl
[1]
  Ratio IC50: >16.4
[2]
  Ratio IC50: >12.5
Aspergillus fumigatus [3]; [18]
  IC50: 6.5 µg/mL
Staphylococcus aureus [4]
  IC50: 3 µg/mL
[5]
  IC50: 10 µg/mL
Candida albicans [6]; [19]
  IC50: 7.5 µg/mL
Plasmodium falciparum [7]
  IC50: 0.38 µg/mL
Cryptococcus neoformans [8]
  IC50: 0.85 µg/mL
  MFC: 2.5 µg/mL
  MIC: 1.25 µg/mL
Vero [9]
  IC50: Non-toxic
Leishmania donovani
  IC50: 0.7 µg/mL
  IC90: 1.2 µg/mL
Plasmodium falciparum [10]
  IC50: 0.29 µg/mL

## CCN(CC)CCCC(C)Nc1ccnc2cc(Cl)ccc12 (stereo not given) [CHLOROQUINE]
Vero [9]
  IC50: Non-toxic

## COc1cccc2c1C(=O)c1c(O)c3c(c(O)c1C2=O)C[C@@](O)(C(=O)CO)C[C@@H]3O[C@H]1C[C@H](N)[C@H](O)[C@H](C)O1 [DOXORUBICIN]
LLC-PK1
  IC50: < 0.55 µg/mL
KB
  IC50: < 0.55 µg/mL
SK-MEL
  IC50: < 0.55 µg/mL
SK-OV-3
  IC50: < 0.55 µg/mL
BT-549
  IC50: < 0.55 µg/mL
Vero [11]
  IC50: 3.2 µg/mL (≈ 5.89 µM)

## N=C(N)c1ccc(OCCCCCOc2ccc(C(=N)N)cc2)cc1 [PENTAMIDINE]
Leishmania donovani
  IC50: 0.5 µg/mL (≈ 1.47 µM)
  IC90: 2 µg/mL (≈ 5.87 µM)

## O=C(O)c1cn(C2CC2)c2cc(N3CCNCC3)c(F)cc2c1=O [CIPROFLOXACIN]
Staphylococcus aureus [4]
  MBC: inactive
  MIC: 0.3 µg/mL (≈ 0.905 µM)
[5]
  MBC: inactive
  MIC: 0.63 µg/mL (≈ 1.9 µM)

## C[C@H]1N[C@@H](CCCCCCCCCCC2=C[C@@H](CCCCCCCCCC[C@@H]3CC[C@H](O)[C@@H](C)N3)[C@@H]3CCCN3C2)CC[C@H]1O
Staphylococcus aureus [12]
  Activity: Active
Candida albicans [13]
  Activity: Active
Aspergillus fumigatus [3]
  MFC: inactive
Staphylococcus aureus [4]
  MBC: inactive
[5]
  MBC: inactive
  MIC: inactive
Candida albicans [6]
  MFC: inactive
  MIC: inactive
Aspergillus fumigatus [14]
  Activity: Active
[15]
  Activity: Active
Cryptococcus neoformans [16]
  Activity: Active

## C[C@@H]1N[C@H](CCCCCCCCCCC2=C[C@@H](CCCCCCCCCC[C@@H]3CC[C@@H](O)[C@H](C)N3)[C@@H]3CCCN3C2)CC[C@H]1O.Cl.Cl
[1]
  Ratio IC50: >8.5
[2]
  Ratio IC50: >7.9
Aspergillus fumigatus [3]
  IC50: Not Active
Staphylococcus aureus [4]
  IC50: 3 µg/mL
[5]
  IC50: 9.5 µg/mL
  MIC: 20 µg/mL
Candida albicans [6]
  IC50: Not Active
Plasmodium falciparum [7]
  IC50: 0.6 µg/mL
Cryptococcus neoformans [8]
  IC50: 2 µg/mL
Vero [9]
  IC50: Non-toxic
Leishmania donovani
  IC90: 7 µg/mL

## C[C@@H]1[C@H](O)[C@@H](C)/C=C/C=C/C=C/C=C/C=C/C=C/C=C/[C@H](O[C@@H]2O[C@H](C)[C@@H](O)[C@H](N)[C@@H]2O)C[C@@H]2O[C@](O)(C[C@@H](O)C[C@@H](O)[C@H](O)CC[C@@H](O)C[C@@H](O)CC(=O)O[C@H]1C)C[C@H](O)[C@H]2C(=O)O [AMPHOTERICIN B]
[17]
  IC50: 3.9 µg/mL (≈ 4.22 µM)
KB
  IC50: > 25 µg/mL
Aspergillus fumigatus [3]; Aspergillus fumigatus, ATCC 90906
  MIC: 0.63 µg/mL (≈ 0.682 µM)
Aspergillus fumigatus [3]; [18]
  IC50: 0.4 µg/mL (≈ 0.433 µM)
Candida albicans [6]; Candida albicans, ATCC 90028
  MIC: 0.63 µg/mL (≈ 0.682 µM)
Candida albicans [6]; [19]
  IC50: 0.35 µg/mL (≈ 0.379 µM)
SK-MEL
  IC50: 5 µg/mL (≈ 5.41 µM)
Cryptococcus neoformans [8]
  IC50: 0.45 µg/mL (≈ 0.487 µM)
SK-OV-3
  IC50: > 25 µg/mL
BT-549
  IC50: 5.5 µg/mL (≈ 5.95 µM)
Vero [11]
  IC50: 7.5 µg/mL (≈ 8.12 µM)
